Test results published in ChEMBL document CHEMBL1149155, “Development of a new radioligand, N-(5-fluoro-2-phenoxyphenyl)-N-(2-[18F]fluoroethyl-5-methoxybenzyl)acetamide, for pet imaging of peripheral benzodiazepine receptor in primate brain” (J Med Chem, 2004).

Tests used:
[1] = biological target: GABA-A receptor; anion channel; assay: Inhibition of [11C]flumazenil binding to GABA-A central benzodiazepine receptor of monkey brain
Translocator protein [2] = biological target: Translocator protein (Homo sapiens, UniProt P30536); assay: Binding affinity for Peripheral benzodiazepine receptor compared to [11C]2 in monkey brain (No affinity); design: species or system Cercopithecidae; conditions: target entry is the homologue from another species
Chain of Translocator protein (Homo sapiens, UniProt P30536) (P30536 whole entry): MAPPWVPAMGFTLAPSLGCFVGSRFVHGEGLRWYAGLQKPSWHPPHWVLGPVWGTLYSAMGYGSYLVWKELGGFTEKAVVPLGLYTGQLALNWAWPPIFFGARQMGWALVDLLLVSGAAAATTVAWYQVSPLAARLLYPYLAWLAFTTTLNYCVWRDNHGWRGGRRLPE

Mus musculus [3] = species on record: Mus musculus; assay: Compound was tested for radioactivity level in mice adrenal glands (Compound is radiolabeled); format: ADME, organism-based, Adrenal gland; conditions: in vivo
How it was run: (§1)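 Male ddY mice (30–40 g, 9 weeks) given 18F-ligand in saline (average 8 MBq) via tail vein; four per time point killed at 5, 15, 30, 60, 120 min. Brain, liver, lung, heart, kidney, adrenal, bone and blood weighed and gamma-counted; decay-corrected %ID/g wet tissue.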

Mus musculus [4] = species on record: Mus musculus; assay: Compound was tested for radioactivity level in mice kidney (Compound is radiolabeled); format: ADME, organism-based; conditions: in vivo; how it was run: as §1
Mus musculus [5] = species on record: Mus musculus; assay: Compound was tested for radioactivity level in mice lungs (Compound is radiolabeled); format: ADME, organism-based; conditions: in vivo; how it was run: as §1
Mus musculus [6] = species on record: Mus musculus; assay: Compound (0.09% dose/g) was tested for accumulation in mice bone (Compound is radiolabeled) after 120 min; No increase; format: ADME, organism-based, Bone element; conditions: in vivo, 2 h; how it was run: as §1
[7] = Half life was determined; format: ADME; conditions: rat
[8] = biological target: GABA-A receptor; anion channel; assay: In vitro inhibition of [11C]flumazenil binding to GABA-A central benzodiazepine receptor of rat brain
How it was run: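 Rat brain sagittal cryosections (20 μm, male Sprague-Dawley) preincubated 20 min at 25 °C in 50 mM Tris-HCl pH 7.4, then incubated 30 min at 37 °C with [11C]flumazenil (1 nM) and compound 0.1–1000 nM; nonspecific binding defined with 10 μM flumazenil. Cerebellum radioactivity read by imaging plate; probit-derived IC50 converted to Ki; n = 3.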

Translocator protein [9] = biological target: Translocator protein (Rattus norvegicus, UniProt P16257); assay: In vitro inhibition of [11C]2 binding to Peripheral benzodiazepine receptor (PBR) in rat brain; format: tissue-based
Chain of Translocator protein (Rattus norvegicus, UniProt P16257) (P16257 whole entry, looked up): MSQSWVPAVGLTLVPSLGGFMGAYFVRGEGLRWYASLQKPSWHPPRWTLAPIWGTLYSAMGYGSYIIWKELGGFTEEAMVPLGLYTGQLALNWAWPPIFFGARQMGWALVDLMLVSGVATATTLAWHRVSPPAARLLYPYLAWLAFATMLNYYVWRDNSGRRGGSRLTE

[10] = Partition coefficient of the compound; format: physicochemical; conditions: octanol/water
How it was run: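 LogD measured by shake-flask partition between phosphate buffer (pH 7.4) and octanol; mean of n = 3.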

Mus musculus [11] = species on record: Mus musculus; assay: Compound was tested for radioactivity level in mice heart (Compound is radiolabeled); format: ADME, organism-based; conditions: in vivo; how it was run: as §1
Mus musculus [12] = species on record: Mus musculus; assay: Compound was tested for radioactivity level in mice brain (Compound is radiolabeled); 2.2-4.9% ID/g; format: ADME, organism-based; conditions: in vivo; how it was run: as §1
Mus musculus [13] = species on record: Mus musculus; assay: Compound (0.31% dose/g) was tested for accumulation in mice bone (Compound is radiolabeled) after 30 min; Low increase; format: ADME, organism-based; conditions: in vivo, 0.5 h; how it was run: as §1

Compound | IC50 [1] [nM] | IC50 (Translocator protein [2]) | Radioactivity level (Mus musculus [3]) [%] | Radioactivity level (Mus musculus [4]) [%] | Radioactivity level (Mus musculus [5]) [%] | Activity (Mus musculus [6]) | T1/2 [7] [h] | Ki [8] [nM] | Ki (Translocator protein [9]) [nM] | logD [10] | Radioactivity level (Mus musculus [11]) [%] | Radioactivity level (Mus musculus [12]) [%] | Activity (Mus musculus [13])
CC(=O)Nc1cc(F)ccc1Oc1ccccc1 | > 10000 | Not Active |  |  |  |  |  |  |  |  |  |  | 
COc1ccc(OCF)c(CN(C(C)=O)c2cc(F)ccc2Oc2ccccc2)c1 |  |  | > 5 | > 5 | > 5 | 5.6% | 1.83 | > 1000 | 0.17 | 3.7 | > 5 |  | 
COc1ccc(OCCF)c(CN(C(C)=O)c2cc(F)ccc2Oc2ccccc2)c1 |  |  | > 5 | > 5 | > 5 | Not Active | 1.83 | > 1000 | 0.078 | 3.81 | > 5 | < 4.9 | Partially active
CCC(C)N(C)C(=O)c1cc2ccccc2c(-c2ccccc2Cl)n1 (stereo not drawn) [PK-11195] |  |  |  |  |  |  |  | > 1000 |  | 2.78 |  |  | 
COc1ccc(OCI)c(CN(C(C)=O)c2cc(F)ccc2Oc2ccccc2)c1 |  |  |  |  |  |  |  | > 1000 | 4.8 | 4.02 |  |  | 
COc1ccc(OC)c(CN(C(C)=O)c2cc(F)ccc2Oc2ccccc2)c1 |  |  |  |  |  |  |  | > 1000 | 0.16 | 3.65 |  |  | 
COc1ccc(OCCOS(=O)(=O)c2ccc(C)cc2)c(CN(C(C)=O)c2cc(F)ccc2Oc2ccccc2)c1 |  |  |  |  |  |  |  | > 1000 | 18.1 | 4.65 |  |  | 
